For assay [1], the species on record is Mus musculus. As to the kind of experiment: Relative tumor weight in treated compared to control mice bearing hormone-dependent transplanted MXT mammary tumors at 1.5 mg. It counts as functional, organism-based.
The target of assay [2] is T1, Estrogen receptor (Mus musculus) (UniProt O08537+P19785). As to the kind of experiment: Anti-uterotrophic effect in hormone-dependent transplant MXT bearing mice as relative uterine weight in treated and control mice at 1.5 mg. It is filed as functional.
Target sequence in this assay (P19785 whole entry, looked up, chain 1 of 2): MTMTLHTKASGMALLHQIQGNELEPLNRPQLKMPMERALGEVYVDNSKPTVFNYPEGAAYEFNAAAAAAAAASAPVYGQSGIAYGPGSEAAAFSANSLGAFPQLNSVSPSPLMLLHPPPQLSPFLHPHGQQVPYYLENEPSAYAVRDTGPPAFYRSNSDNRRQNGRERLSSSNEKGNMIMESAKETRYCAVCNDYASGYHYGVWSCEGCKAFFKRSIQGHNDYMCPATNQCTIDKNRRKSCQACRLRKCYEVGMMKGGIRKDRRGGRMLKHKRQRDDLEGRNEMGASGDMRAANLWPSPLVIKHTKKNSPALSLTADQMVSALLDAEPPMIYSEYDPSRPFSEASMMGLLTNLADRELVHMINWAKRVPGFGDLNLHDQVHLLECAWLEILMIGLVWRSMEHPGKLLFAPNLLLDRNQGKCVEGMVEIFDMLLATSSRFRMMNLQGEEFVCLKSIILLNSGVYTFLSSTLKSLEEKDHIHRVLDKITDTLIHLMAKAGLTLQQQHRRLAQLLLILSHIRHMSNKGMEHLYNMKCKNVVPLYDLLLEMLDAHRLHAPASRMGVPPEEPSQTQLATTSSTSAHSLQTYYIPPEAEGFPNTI
Target sequence in this assay (O08537 whole entry, looked up, chain 2 of 2): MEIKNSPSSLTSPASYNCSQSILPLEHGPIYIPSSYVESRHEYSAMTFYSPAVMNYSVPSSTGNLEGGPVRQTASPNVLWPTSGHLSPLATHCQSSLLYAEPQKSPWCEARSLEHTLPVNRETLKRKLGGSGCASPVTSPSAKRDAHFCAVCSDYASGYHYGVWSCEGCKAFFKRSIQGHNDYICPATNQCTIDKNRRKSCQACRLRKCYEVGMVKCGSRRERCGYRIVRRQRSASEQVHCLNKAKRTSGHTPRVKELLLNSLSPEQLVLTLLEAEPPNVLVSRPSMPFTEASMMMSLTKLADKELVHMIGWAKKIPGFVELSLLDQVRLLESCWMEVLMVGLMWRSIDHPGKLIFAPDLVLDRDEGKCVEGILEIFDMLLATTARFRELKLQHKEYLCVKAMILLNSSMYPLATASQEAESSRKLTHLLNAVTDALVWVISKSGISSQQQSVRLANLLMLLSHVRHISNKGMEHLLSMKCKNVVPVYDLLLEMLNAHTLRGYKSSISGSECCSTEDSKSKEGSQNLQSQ
For assay [3], the species on record is Mus musculus. As to the kind of experiment: Anti-tumor activity in hormone-dependent transplant MXT mammary tumor bearing mice at 1.5 mg (control=534+/-652). It counts as functional, organism-based.
Assay [4] relates to MCF7. As to the kind of experiment: Effect on Estrogen receptor positive MCF-7 human breast cancer cell proliferation at 1x10E-6M (control = 66.9+/-7.0). It is filed as functional. In short, it runs like this: (§1)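 MCF-7 cells were kept in MEM with 5% charcoal-treated newborn calf serum and phenol red for 2 weeks, then about 2×10^4 cells were plated per well. Compounds in 0.1% DMF were added 2 days later and renewed on day 4; DMF alone served as control. Coulter cell counts were taken on day 5; mean of six dishes ± SD; % T/C.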

Assay [5] deals with MCF7. As to the kind of experiment: Effect on Estrogen receptor positive MCF-7 human breast cancer cell proliferation at 5x10E-6M (control = 66.9+/-7.0). It is filed as functional. In short, it runs like this: as §1
For assay [6], the system named is MCF7. As to the kind of experiment: Effect on [3H]thymidine incorporation into estrogen receptor positive MCF-7 human breast cancer cells at 1*10^-6 M (control = 28.2+/-3.0). It is filed as functional. In short, it runs like this: (§2)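 MCF-7 cells were grown in MEM with charcoal-treated 5% newborn calf serum and phenol red, then treated with compounds in 0.1% DMF (renewed on day 4) alongside DMF controls. They were labeled 3 days later with 1 µCi [³H]thymidine per well for 2 h, and incorporated radioactivity per dish was measured; mean of six dishes ± SD; % T/C.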
(Uptake of a labelled nucleoside into DNA is a usual measure of proliferation.)

The test system of assay [7] is MCF7. As to the kind of experiment: Effect on [3H]thymidine incorporation into estrogen receptor positive MCF-7 human breast cancer cells at 5x10E-6M (control = 28.2+/-3.0). It is filed as functional. In short, it runs like this: (§3)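 MCF-7 cells in improved MEM with glutamine, gentamycin and 5% newborn calf serum, switched to charcoal-treated serum two weeks ahead; phenol red present; 37 °C, 5% CO2. About 2×10^4 cells plated per well; compound in 0.1% DMF added 2 days later, renewed on day 4; labelled 3 days later with 1 μCi [3H]thymidine per well for 2 h; cpm/dish, mean of six dishes ± SD.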

The target of assay [8] is T1, Estrogen receptor (Mus musculus). As to the kind of experiment: Percent inhibition of estrone stimulated uterotrophic effect in mice at 15 ug. It is filed as functional. A digest of the protocol: (§4)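 Immature mice given test compound per animal sc on three consecutive days together with 0.4 μg estrone/animal/day. Killed 24 h after last injection; uteri fixed in Bouin, dried 100 °C 24 h and weighed. Inhibition = 100 − [(W_S,T − W_V)/(W_S − W_V) × 100] using relative uterus weights; 6-10 animals; Wilcoxon-Mann-Whitney U test.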
Target sequence in this assay (O08537 whole entry, looked up): as the sequence (O08537 whole entry, looked up, chain 2 of 2) above
Target sequence in this assay (P19785 whole entry, looked up): as the sequence (P19785 whole entry, looked up, chain 1 of 2) above

Assay [9] shares this target. As to the kind of experiment: Percent inhibition of estrone stimulated uterotrophic effect in mice at 150 ug. It counts as functional. In short, it runs like this:
as §4
Target sequence in this assay (O08537 whole entry, looked up): as the sequence (O08537 whole entry, looked up, chain 2 of 2) above
Target sequence in this assay (P19785 whole entry, looked up): as the sequence (P19785 whole entry, looked up, chain 1 of 2) above

Assay [10] has the same target. As to the kind of experiment: Uterotrophic effect in mice as relative uterine weight(mg) at 15 ug (control = 12.3+/-3.7). It counts as functional, tissue-based. A digest of the protocol:
(§5)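 Immature mice dosed sc per animal on three consecutive days; vehicle controls. Killed and weighed 24 h after last injection; uteri fixed in Bouin solution 2 h, washed with alcoholic LiCl, dried at 100 °C for 24 h. Relative uterus weight = uterine dry weight (mg)/body weight (g) × 100; mean of 6-10 animals ± SD.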
Target sequence in this assay (O08537 whole entry, looked up): as the sequence (O08537 whole entry, looked up, chain 2 of 2) above
Target sequence in this assay (P19785 whole entry, looked up): as the sequence (P19785 whole entry, looked up, chain 1 of 2) above

The target is the same in assay [11]. As to the kind of experiment: Uterotrophic effect in mice as relative uterine weight(mg) at 150 ug (control = 12.3+/-3.7). It counts as functional, tissue-based. In short, it runs like this: as §5
Target sequence in this assay (O08537 whole entry, looked up): as the sequence (O08537 whole entry, looked up, chain 2 of 2) above
Target sequence in this assay (P19785 whole entry, looked up): as the sequence (P19785 whole entry, looked up, chain 1 of 2) above
For assay [12], the system named is MCF7. As to the kind of experiment: Effect on Estrogen receptor positive MCF-7 human breast cancer cell proliferation at 1x10E-6M. It counts as functional. A digest of the protocol:
as §1

The test system of assay [13] is MCF7. As to the kind of experiment: Effect on Estrogen receptor positive MCF-7 human breast cancer cell proliferation at 5x10E-6M. It is filed as functional. In short, it runs like this:
as §1

Assay [14] has as its target T1, Estrogen receptor (Mus musculus). As to the kind of experiment: Anti-uterotrophic effect in mice as relative uterine weight(mg) at 15 ug. It is filed as functional. In short, it runs like this: (§6)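 Immature mice received the compound sc per animal on three consecutive days, alone or with 0.4 µg estrone per animal per day. Uteri were taken 24 h after the last injection, Bouin-fixed, dried at 100 °C for 24 h and weighed. Relative uterus weight = dry weight (mg)/body weight (g) × 100; mean of 6-10 animals ± SD; Mann-Whitney U test.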
Target sequence in this assay (O08537 whole entry, looked up): as the sequence (O08537 whole entry, looked up, chain 2 of 2) above
Target sequence in this assay (P19785 whole entry, looked up): as the sequence (P19785 whole entry, looked up, chain 1 of 2) above

Assay [15] shares this target. As to the kind of experiment: Anti-uterotrophic effect in mice as relative uterine weight(mg) at 150 ug. It counts as functional. A digest of the protocol:
as §6
Target sequence in this assay (O08537 whole entry, looked up): as the sequence (O08537 whole entry, looked up, chain 2 of 2) above
Target sequence in this assay (P19785 whole entry, looked up): as the sequence (P19785 whole entry, looked up, chain 1 of 2) above

The test system of assay [16] is MCF7. As to the kind of experiment: Effect on [3H]thymidine incorporation into estrogen receptor positive MCF-7 human breast cancer cells at 1x10E-6M. It is filed as functional. In short, it runs like this:
as §2

In assay [17] the test system is MCF7. As to the kind of experiment: Effect on [3H]thymidine incorporation into estrogen receptor positive MCF-7 human breast cancer cells at 5x10E-6M. It counts as functional. In short, it runs like this:
as §3

Assay [18] deals with T1, Estrogen receptor (Mus musculus). As to the kind of experiment: Uterotrophic effect in mice as relative uterine weight(mg) at 25 ug (control = 12.3+/-3.7). It is filed as functional, tissue-based. In short, it runs like this: as §5
Target sequence in this assay (P19785 whole entry, looked up, chain 1 of 2): as above
Target sequence in this assay (O08537 whole entry, looked up, chain 2 of 2): as the sequence (O08537 whole entry, looked up, chain 2 of 2) above
Assay [19] has the same target. As to the kind of experiment: Uterotrophic effect in mice as relative uterine weight(mg) at 250 ug (control = 12.3+/-3.7). It is filed as functional, tissue-based. In short, it runs like this:
as §5
Target sequence in this assay (P19785 whole entry, looked up, chain 1 of 2): as the sequence (P19785 whole entry, looked up, chain 1 of 2) above
Target sequence in this assay (O08537 whole entry, looked up, chain 2 of 2): as the sequence (O08537 whole entry, looked up, chain 2 of 2) above

For assay [20] the target is unchanged. As to the kind of experiment: Anti-uterotrophic effect in mice as relative uterine weight(mg) at 250 ug. It is filed as functional. In short, it runs like this:
as §6
Target sequence in this assay (P19785 whole entry, looked up, chain 1 of 2): as the sequence (P19785 whole entry, looked up, chain 1 of 2) above
Target sequence in this assay (O08537 whole entry, looked up, chain 2 of 2): as the sequence (O08537 whole entry, looked up, chain 2 of 2) above

The T/C is the result in the treated group divided by that in the control group, in per cent. A word on the inhibition: it is the drop in the measured response relative to a control, in per cent. Read a high inhibition as strong suppression.

For CISPLATIN, the T/C in assay [1] was 12%; in assay [2], 76%. Moreover, in [3], the Tumor weight is 64 mg.
Consider `Cc1c(-c2ccc(O)cc2)n(CCCCCNCc2ccccn2)c2ccc(O)cc12`, for which the Cell no/dish in assay [4] is reported as 430000; in [5], 287000. In addition, the Activity in assay [6] amounted to 21600; in assay [7], 18900. Also, the figures for the inhibition in [8] and in assay [9] were 9% and 5%, respectively. The Relative uterus weight was 16.4 mg in [10], 13.3 mg in [11], 42.6 mg in assay [14] and 44 mg in assay [15]. Moreover, the T/C in assay [12] is recorded as 64%; in assay [13], 43%; in assay [16], 76%; in assay [17], 67%.
As for “[5-hydroxy-3-methyl-2-(4-hydroxyphenyl)-1-[omega-[(2-pyridylmethyl)amino]pentyl]indole]dichloroplatinum (II) complex”, the Cell no/dish in [4] was 674000; in [5] it was 571000. Further, the Activity amounted to 16900 in assay [6] and 15200 in [7]. Moreover, the Relative uterus weight in [18] amounted to 16.3 mg; in assay [19], 22.1 mg; in assay [20], 46.6 mg. For the same compound, the T/C in assay [12] turned out to be 101%; in assay [13], 85%; in assay [16], 60%; in assay [17], 54%.

The values above are taken from ChEMBL document CHEMBL1125823, “2-Phenylindole-linked [2-(aminoalkyl)pyridine]dichloroplatinum(II): complexes with a selective action on estrogen receptor positive mammary tumors” (1991).
